According to ChEMBL document CHEMBL1135969, “Discovery of an opioid kappa receptor selective pure antagonist from a library of N-substituted 4beta-methyl-5-(3-hydroxyphenyl)morphans” (J Med Chem, 2002):
pKi: −log10 of the molar value.

What was measured:
[1] = molecular target: Opioid receptors; mu & delta (Homo sapiens) (UniProt P41143+P35372); assay: Selectivity ratio of Ki at mu opioid receptor to Ki at kappa opioid receptor; type: protein assay
[2] = molecular target: Opioid receptors; delta & kappa (Homo sapiens) (UniProt P41145+P41143); assay: Selectivity ratio of Ki at delta opioid receptor to Ki at kappa opioid receptor; type: protein assay
[3] = molecular target: Kappa-type opioid receptor (Cavia porcellus, UniProt P41144); assay: Ability to displace [3H]U-69593 from Opioid receptor kappa 1 of guinea pig brain
Procedure, shortened: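 Competitive radioligand binding in guinea pig brain tissue, using tritiated U69,593, a κ-selective agonist, as the displaced ligand. Affinity is reported as Ki.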

[4] = molecular target: Delta-type opioid receptor (Rattus norvegicus, UniProt P33533); assay: Ability to displace [3H]DADLE from Opioid receptor delta 1 of rat brain; type: tissue-based
Procedure, shortened: (§1)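 Radioligand displacement binding giving Ki values. Rat brain tissue was used for the μ site (tritiated μ-selective ligand) and the δ site ([3H]DADLE, δ-selective). Guinea pig brain tissue was used for the κ site ([3H]U69,593, a κ-selective agonist).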

Mu-type opioid receptor = Mu-type opioid receptor (Rattus norvegicus, UniProt P33535); assay: Ability to displace [3H]DAMGO from Opioid receptor mu 1 of rat brain; type: tissue-based; procedure, shortened: as §1
[5] = molecular target: Delta-type opioid receptor (Homo sapiens) (UniProt P41143); settings: CHO
[6] = molecular target: Mu-type opioid receptor (Homo sapiens) (UniProt P35372); settings: CHO
[7] = molecular target: Kappa-type opioid receptor (Homo sapiens) (UniProt P41145); settings: CHO
Sequence of Kappa-type opioid receptor (Homo sapiens) (P41145 whole entry): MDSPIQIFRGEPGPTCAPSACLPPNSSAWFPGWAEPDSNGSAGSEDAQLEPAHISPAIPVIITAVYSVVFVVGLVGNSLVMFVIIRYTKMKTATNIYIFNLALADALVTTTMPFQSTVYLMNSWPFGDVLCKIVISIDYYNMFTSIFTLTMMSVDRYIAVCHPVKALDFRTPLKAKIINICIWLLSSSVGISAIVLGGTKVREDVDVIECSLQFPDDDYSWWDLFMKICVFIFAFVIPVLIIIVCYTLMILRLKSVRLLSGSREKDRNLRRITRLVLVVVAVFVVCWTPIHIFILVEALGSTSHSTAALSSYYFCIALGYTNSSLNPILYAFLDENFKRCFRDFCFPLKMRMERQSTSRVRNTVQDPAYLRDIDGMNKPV

Sequence of Mu-type opioid receptor (P33535 whole entry): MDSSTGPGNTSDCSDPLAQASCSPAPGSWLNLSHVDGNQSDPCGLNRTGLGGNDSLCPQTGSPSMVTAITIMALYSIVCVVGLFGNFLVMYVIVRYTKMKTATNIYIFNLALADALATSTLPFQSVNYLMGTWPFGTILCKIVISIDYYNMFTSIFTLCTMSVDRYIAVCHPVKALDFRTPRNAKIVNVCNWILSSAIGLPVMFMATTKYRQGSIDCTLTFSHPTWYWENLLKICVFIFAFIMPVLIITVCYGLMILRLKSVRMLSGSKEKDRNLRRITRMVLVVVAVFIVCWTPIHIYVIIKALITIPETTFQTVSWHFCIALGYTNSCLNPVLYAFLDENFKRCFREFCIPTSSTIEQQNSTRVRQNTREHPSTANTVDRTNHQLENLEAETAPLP
Sequence of Kappa-type opioid receptor (P41144 whole entry): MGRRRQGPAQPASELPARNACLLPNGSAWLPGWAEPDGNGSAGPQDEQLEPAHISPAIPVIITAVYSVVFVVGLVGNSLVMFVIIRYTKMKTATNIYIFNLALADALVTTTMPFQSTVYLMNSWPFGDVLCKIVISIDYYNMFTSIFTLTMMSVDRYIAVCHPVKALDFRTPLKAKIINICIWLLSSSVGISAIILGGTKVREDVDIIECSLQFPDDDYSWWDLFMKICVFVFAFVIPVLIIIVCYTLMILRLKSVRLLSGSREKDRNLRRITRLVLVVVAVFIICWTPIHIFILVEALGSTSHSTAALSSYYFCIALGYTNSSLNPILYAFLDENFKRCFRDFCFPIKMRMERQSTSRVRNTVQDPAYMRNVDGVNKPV
Sequence of Opioid receptors; mu & delta (Homo sapiens) (P35372 whole entry, looked up): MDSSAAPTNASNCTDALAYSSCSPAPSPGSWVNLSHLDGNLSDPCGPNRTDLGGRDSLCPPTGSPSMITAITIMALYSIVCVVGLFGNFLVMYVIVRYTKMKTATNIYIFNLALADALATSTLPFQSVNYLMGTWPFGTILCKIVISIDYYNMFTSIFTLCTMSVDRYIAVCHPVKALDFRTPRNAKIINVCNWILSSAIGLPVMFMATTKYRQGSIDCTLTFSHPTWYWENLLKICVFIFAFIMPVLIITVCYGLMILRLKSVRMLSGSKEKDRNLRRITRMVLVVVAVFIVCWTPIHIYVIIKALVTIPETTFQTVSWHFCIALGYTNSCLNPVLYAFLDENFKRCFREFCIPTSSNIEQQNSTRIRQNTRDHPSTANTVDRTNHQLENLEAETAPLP
Sequence of Opioid receptors; mu & delta (Homo sapiens) (P41143 whole entry, looked up): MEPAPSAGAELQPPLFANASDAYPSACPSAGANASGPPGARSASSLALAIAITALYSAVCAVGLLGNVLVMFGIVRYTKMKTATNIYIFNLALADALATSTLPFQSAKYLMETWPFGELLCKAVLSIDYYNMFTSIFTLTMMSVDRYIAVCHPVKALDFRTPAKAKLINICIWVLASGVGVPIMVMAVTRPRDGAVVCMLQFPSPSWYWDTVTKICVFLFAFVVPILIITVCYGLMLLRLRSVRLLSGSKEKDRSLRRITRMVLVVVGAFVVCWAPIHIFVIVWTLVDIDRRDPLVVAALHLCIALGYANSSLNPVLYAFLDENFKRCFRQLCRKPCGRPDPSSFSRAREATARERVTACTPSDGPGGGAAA
Sequence of Opioid receptors; delta & kappa (Homo sapiens) (P41143 whole entry, looked up): as above
Sequence of Opioid receptors; delta & kappa (Homo sapiens) (P41145 whole entry, looked up): as the sequence (P41145 whole entry) above
Sequence of Delta-type opioid receptor (P33533 whole entry): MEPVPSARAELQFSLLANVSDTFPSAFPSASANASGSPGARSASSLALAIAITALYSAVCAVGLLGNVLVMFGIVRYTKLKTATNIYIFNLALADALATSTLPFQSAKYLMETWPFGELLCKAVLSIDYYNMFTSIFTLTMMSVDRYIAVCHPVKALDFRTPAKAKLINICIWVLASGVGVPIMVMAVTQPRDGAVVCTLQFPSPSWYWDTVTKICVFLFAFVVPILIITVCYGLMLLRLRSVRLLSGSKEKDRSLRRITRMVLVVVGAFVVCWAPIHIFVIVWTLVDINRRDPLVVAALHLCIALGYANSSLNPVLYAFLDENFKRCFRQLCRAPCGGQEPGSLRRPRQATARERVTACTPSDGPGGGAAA
Sequence of Mu-type opioid receptor (Homo sapiens) (P35372 whole entry): as the sequence (P35372 whole entry, looked up) above
Sequence of Delta-type opioid receptor (Homo sapiens) (P41143 whole entry): as the sequence (P41143 whole entry, looked up) above

| Compound | Ratio [1] | Ratio [2] | pKi [3] | pKi [4] | pKi (Mu-type opioid receptor) | further results |
| --- | --- | --- | --- | --- | --- | --- |
| CC1CN(CCCc2ccccc2)C2C[C@H](N)CC1(c1cccc(O)c1)C2 (single isomer, unassigned; (+)) [listing 1 of 2 here] | 0.23 | 0.27 | – | – | – | – |
| CC1CN(CCCc2ccccc2)C2C[C@H](N)CC1(c1cccc(O)c1)C2 (single isomer, unassigned; (-)) [listing 1 of 2 here] | – | – | 6.91 | 7.83 | 8.48 | – |
| CC1CN(CCCc2ccccc2)C2C[C@H](N)CC1(c1cccc(O)c1)C2 (single isomer, unassigned; (+)) [listing 2 of 2 here] | – | – | 6.05 | 6.61 | 6.68 | – |
| CC1CN(CCCc2ccccc2)C2C[C@H](N)CC1(c1cccc(O)c1)C2 (single isomer, unassigned; (-)) [listing 2 of 2 here] | 0.03 | 0.1 | – | – | – | – |
| Oc1ccc2c3c1O[C@H]1c4[nH]c5c(c4C[C@@]4(O)[C@@H](C2)N(CC2CC2)CC[C@]314)C[C@@]1(O)[C@H]2Cc3ccc(O)c4c3[C@@]1(CCN2CC1CC1)[C@H]5O4 | – | – | – | – | – | Ke [5]: 4.6 nM; Ke [6]: 19 nM; Ke [7]: 0.04 nM |
